Measured values taken from ChEMBL document CHEMBL1122270, “N-(4-substituted-thiazolyl)oxamic acid derivatives, a new series of potent, orally active antiallergy agents” (1983).

Legend:
Assay type in all cases: functional
Rattus norvegicus [1] = test: Antiallergic activity by rat passive cutaneous anaphylaxis (PCA) assay when administered iv.;value ranges between (0.06-0.4)
In short: (§1)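 Male rats sensitized by id injection of diluted rat anti-ovalbumin reaginic serum (0.1 mL each side of shaved back). 24 h later, compound in saline was mixed with 5 mg ovalbumin in 0.5 mL 2% Evans Blue and given iv at 1 mL/kg. Blued-spot diameters were read 30 min later. Six rats per group; ED50 is 50% area reduction versus control, with 95% confidence limits.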

Rattus norvegicus [2] = test: Antiallergic activity by rat passive cutaneous anaphylaxis (PCA) assay when administered per orally.;value ranges between (1.0-4.1.); conditions: po
In short: (§2)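 Rats were passively sensitized intradermally with diluted reaginic anti-ovalbumin serum 24 h before challenge. Compound was suspended in 1% acacia and dosed by oral feeding needle at 1 mL/kg. After 20-30 min, rats were challenged with 0.02 mg ovalbumin in 0.5 mL 2% Evans Blue. Blued areas were measured 30 min after challenge. Six rats per dose; ED50 is 50% area reduction from control, with 95% confidence limits.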

Rattus norvegicus [3] = test: Antiallergic activity by rat passive cutaneous anaphylaxis (PCA) assay when administered per orally;value ranges between (2.0-5.0.); conditions: po; in short: as §2
Rattus norvegicus [4] = test: Antiallergic activity by rat passive cutaneous anaphylaxis (PCA) assay when administered perorally.; conditions: po; in short: as §2
Rattus norvegicus [5] = test: antiallergic activity by rat passive cutaneous anaphylaxis (PCA) assay when administered iv; in short: as §1
Rattus norvegicus [6] = test: Antiallergic activity by rat passive cutaneous anaphylaxis (PCA) assay when administered iv.;value ranges between (0.2-1.8.); in short: as §1
Rattus norvegicus [7] = test: Antiallergic activity by rat passive cutaneous anaphylaxis (PCA) assay when administered perorally; value ranges between (2.9-15.4); conditions: po; in short: as §2
Rattus norvegicus [8] = test: Antiallergic activity by rat passive cutaneous anaphylaxis (PCA) assay when administered per orally;value ranges between (1.5-9.0).; conditions: po; in short: as §2
Rattus norvegicus [9] = test: Antiallergic activity by rat passive cutaneous anaphylaxis (PCA) assay when administered iv;value ranges between 0.02-0.07; in short: as §1
Rattus norvegicus [10] = test: Antiallergic activity by rat passive cutaneous anaphylaxis (PCA) assay when administered per orally;value ranges between (0.32-1.04); conditions: po; in short: as §2

## COc1cccc(-c2csc(NC(=O)C(=O)O)n2)c1
Rattus norvegicus [1]
  ED50: 0.16 mg/kg
Rattus norvegicus [2]
  ED50: 2.1 mg/kg

## CCOC(=O)C(=O)Nc1nc(-c2ccc(N3CCCCC3)cc2)cs1
Rattus norvegicus [3]
  ED50: 3.2 mg/kg

## O=C(O)C(=O)Nc1nc(-c2ccccc2)cs1
Rattus norvegicus [4]
  ED50: ~1 mg/kg
Rattus norvegicus [5]
  ED50: > 3 mg/kg

## NCCO.O=C(O)C(=O)Nc1nc(-c2ccccc2O)cs1
Rattus norvegicus [6]
  ED50: 0.62 mg/kg
Rattus norvegicus [7]
  ED50: 6.7 mg/kg

## CCOC(=O)C(=O)Nc1nc(-c2ccc(O)cc2C)cs1
Rattus norvegicus [8]
  ED50: 3.7 mg/kg

## NCCO.O=C(O)C(=O)Nc1nc(-c2ccc3c(c2)OCCO3)cs1
Rattus norvegicus [9]
  ED50: 0.039 mg/kg
Rattus norvegicus [10]
  ED50: 0.6 mg/kg
